Test results: ChEMBL document CHEMBL3745661, “Allosteric inhibitors of Coxsackie virus A24 RNA polymerase” (Bioorg Med Chem, 2016)
The source made the active and inactive calls. The calls are words filed in the database; no cut-off is given here.

What was measured:
[1] = tested on: Coxsackievirus A24; experiment: Inhibition of Coxsackievirus A24 RNA polymerase 3D-POL assessed as reduction in uridylylated VPg level at 25 uM after 60 mins by SDS-PAGE analysis
Outline: (§1)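 Purified CVA24 3Dpol (1–2 µg) incubated at 30°C with 1 µg synthetic VPg, 0.5 µg polyA template, 10 µM UTP plus α-32P-UTP, and 0.5 mM Mn(II) acetate in 50 mM HEPES pH 7.5, 8% glycerol. Compounds were diluted from DMSO stocks in that buffer first. Reactions were stopped on ice, run on 16% urea Tris-Tricine SDS-PAGE, and VPgpU and VPgpolyU were phosphorimaged relative to DMSO or buffer controls.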

[2] = tested on: Coxsackievirus A24; experiment: Inhibition of Coxsackievirus A24 RNA polymerase 3D-POL assessed as reduction in VPgpolyU level at 25 uM after 60 mins by SDS-PAGE analysis; outline: as §1
[3] = Lipophilicity, log P of the compound; assay type: physicochemical; details: octanol/water
[4] = tested on: Dengue virus; experiment: Inhibition of Dengue virus RNA polymerase NS5 assessed as reduction in polyU formation at 20 uM by SDS-PAGE analysis
[5] = tested on: Dengue virus; experiment: Inhibition of Dengue virus RNA polymerase NS5 assessed as reduction in polyU formation at 10 uM by SDS-PAGE analysis
[6] = tested on: Coxsackievirus A24; experiment: Inhibition of Coxsackievirus A24 RNA polymerase 3D-POL assessed as reduction in VPgpolyU level at 10 uM by SDS-PAGE analysis; outline: as §1
[7] = tested on: Coxsackievirus A24; experiment: Inhibition of Coxsackievirus A24 RNA polymerase 3D-POL assessed as reduction in uridylylated VPg level at 10 uM by SDS-PAGE analysis; outline: as §1
[8] = tested on: Coxsackievirus A24; experiment: Inhibition of Coxsackievirus A24 RNA polymerase 3D-POL assessed as reduction in VPgpolyU level at 20 uM by SDS-PAGE analysis; outline: as §1
[9] = tested on: Coxsackievirus A24; experiment: Inhibition of Coxsackievirus A24 RNA polymerase 3D-POL assessed as reduction in uridylylated VPg level at 20 uM by SDS-PAGE analysis; outline: as §1

Which inhibition [1] does the source give for `O=S(=O)(c1ccccc1)N1CCN(C2c3ccccc3-c3ccccc32)CC1` here?
Its inhibition is “inactive”.

And the inhibition [2]?
The inhibition was “inactive”.

And the logP [3]?
The logP was 4.26.

For `O=C(NNc1cc(C(F)(F)F)nc2ccccc12)Nc1cccc(Cl)c1`, which inhibition [1] is on record?
The inhibition was “inactive”.

What about the inhibition [2] of the same molecule?
Its inhibition is “inactive”.

What about the logP [3] of the same molecule?
The logP was 5.14.

Which logP [3] does the source give for `Cn1c(=O)oc2cc(S(=O)(=O)Nc3ccccc3Oc3ccccc3Cl)ccc21` here?
Its logP is 4.32.

With `O=C(Nc1ccccc1)Nc1ccc(Oc2cccc(C(F)(F)F)c2)nc1` as the molecule, how does the inhibition [1] read?
The inhibition was “inactive”.

What about the inhibition [2] of the same molecule?
Its inhibition is “inactive”.

And the logP [3]?
The logP was 5.04.

For `C[C@@H](CS(=O)(=O)Nc1ccc2c(c1)oc(=O)n2C)c1ccccc1`, which logP [3] is on record?
Its logP is 3.06.

What does the source list for `C/C(=N/Nc1nnc(-c2ccccc2)c(-c2ccccc2)n1)c1ccco1`?
inhibition [1]: inactive; inhibition [2]: inactive; logP [3]: 4.36

Which inhibition [1] does the source give for `c1ccc2c(c1)Nc1nc3ccccc3nc1O2` here?
The inhibition was “inactive”.

What about the inhibition [2] of the same molecule?
Its inhibition is “inactive”.

What about the logP [3] of the same molecule?
Its logP is 3.46.

What does the source list for `COC(=O)c1cc(=O)c2cc(NC(=O)c3ccc(OC(F)(F)F)cc3)ccc2[nH]1`?
inhibition [1]: inactive; inhibition [2]: inactive; logP [3]: 2.78

For `O=C(Nc1ccc(OC(F)(F)F)cc1)N1CCN(c2ncccn2)CC1`, which inhibition [1] is on record?
The inhibition was “inactive”.

And the inhibition [2]?
The inhibition was “inactive”.

And the logP [3]?
The logP was 2.96.

Which inhibition [1] does the source give for `O=S(=O)(NNc1cnc2ccccc2n1)c1ccccc1C(F)(F)F` here?
Its inhibition is “inactive”.

What about the inhibition [2] of the same molecule?
Its inhibition is “inactive”.

And the logP [3]?
Its logP is 3.23.

Which results are given for `Cn1c(=O)oc2cc(S(=O)(=O)Nc3ccccc3NC(=O)c3ccc(C(C)(C)C)cc3)ccc21`?
inhibition [4]: inactive; logP [3]: 4.54

With `O=c1[nH]c2ccc(S(=O)(=O)Nc3cccc(F)c3)cc2o1` as the molecule, how does the inhibition [5] read?
Its inhibition is “inactive”.

And the logP [3]?
The logP was 2.06.

And the inhibition [6]?
Its inhibition is “Active”.

And the inhibition [7]?
The inhibition was “Active”.

Which logP [3] does the source give for `Cn1c(=O)oc2cc(S(=O)(=O)N(CCC(N)=O)c3ccccc3)ccc21` here?
Its logP is 1.23.

For `N#Cc1ccc(S(=O)(=O)N2CCNC(=O)[C@H]2CC(=O)Nc2cc(Cl)ccc2Cl)cc1`, which inhibition [1] is on record?
Its inhibition is “inactive”.

What about the inhibition [2] of the same molecule?
The inhibition was “inactive”.

What about the logP [3] of the same molecule?
Its logP is 3.54.

With `Cn1c(=O)oc2cc(S(=O)(=O)Nc3ccccc3Sc3ccccc3)ccc21` as the molecule, how does the logP [3] read?
Its logP is 3.91.

For `CCN(c1ccccc1)S(=O)(=O)c1ccc2[nH]c(=O)oc2c1`, which inhibition [4] is on record?
The inhibition was “inactive”.

What about the logP [3] of the same molecule?
The logP was 3.

What about the inhibition [8] of the same molecule?
The inhibition was “Active”.

What about the inhibition [9] of the same molecule?
Its inhibition is “Active”.

Which inhibition [1] does the source give for `Cc1nc(-c2cnccn2)sc1C(=O)N1CCN(C2c3ccccc3-c3ccccc32)CC1` here?
Its inhibition is “inactive”.

And the inhibition [2]?
Its inhibition is “inactive”.

And the logP [3]?
The logP was 3.86.

For `CCOc1ccc(Oc2ccc(NS(=O)(=O)c3ccc4c(c3)oc(=O)n4C)cc2)cc1`, which logP [3] is on record?
The logP was 4.17.

Which results are given for `c1ccc2c(c1)c1ccccc1c1nn3nnnc3nc21`?
inhibition [1]: inactive; inhibition [2]: inactive; logP [3]: 3.16

For `O=S(=O)(NCc1cc(F)cc2c1OCOC2)c1cccc2nonc12`, which inhibition [1] is on record?
The inhibition was “inactive”.

And the inhibition [2]?
The inhibition was “inactive”.

What about the logP [3] of the same molecule?
The logP was 2.2.

Which inhibition [1] does the source give for `Cc1noc(C)c1-c1nc(CN2C(=O)c3ccccc3S2(=O)=O)no1` here?
The inhibition was “inactive”.

And the inhibition [2]?
Its inhibition is “inactive”.

What about the logP [3] of the same molecule?
The logP was 0.51.

With `O=C(Nc1ccc2oc3ncccc3c(=O)c2c1)c1ccc([N+](=O)[O-])cc1` as the molecule, how does the inhibition [1] read?
The inhibition was “inactive”.

And the inhibition [2]?
The inhibition was “inactive”.

And the logP [3]?
Its logP is 3.5.

With `O=C1c2ccccc2S(=O)(=O)N1C[C@@H]1CC(c2ccccc2Cl)=NO1` as the molecule, how does the inhibition [1] read?
Its inhibition is “inactive”.

And the inhibition [2]?
Its inhibition is “inactive”.

And the logP [3]?
The logP was 2.71.

Which inhibition [1] does the source give for `N#Cc1ccc(N2CCN(S(=O)(=O)c3cccc4nonc34)CC2)cc1` here?
Its inhibition is “inactive”.

What about the inhibition [2] of the same molecule?
The inhibition was “inactive”.

And the logP [3]?
Its logP is 2.51.

Which inhibition [1] does the source give for `O=C(NCc1nc2ccccc2s1)c1cc(F)cc2c1OCOC2` here?
Its inhibition is “inactive”.

What about the inhibition [2] of the same molecule?
The inhibition was “inactive”.

What about the logP [3] of the same molecule?
Its logP is 3.12.

What does the source list for `O=S(=O)(NC1CCCc2ccccc21)c1cccc2nonc12` (configuration not stated)?
inhibition [1]: inactive; inhibition [2]: inactive; logP [3]: 3.28

Which results are given for `O=C1/C(=C/c2ccc3c(c2)OCO3)CCC/C1=C\c1ccc2c(c1)OCO2`?
inhibition [1]: inactive; inhibition [2]: inactive; logP [3]: 4.75

With `O=C1c2ccccc2S(=O)(=O)N1CCS(=O)(=O)c1ccc(Cl)cc1Cl` as the molecule, how does the inhibition [1] read?
Its inhibition is “inactive”.

What about the inhibition [2] of the same molecule?
Its inhibition is “inactive”.

And the logP [3]?
Its logP is 2.69.

With `CC(C)COc1ccc(NS(=O)(=O)c2ccc3c(c2)oc(=O)n3C)cc1Cl` as the molecule, how does the logP [3] read?
Its logP is 3.77.

Which inhibition [1] does the source give for `Cc1c(S(=O)(=O)N2CCN(C3c4ccccc4-c4ccccc43)CC2)cnn1-c1ccccc1` here?
Its inhibition is “inactive”.

What about the inhibition [2] of the same molecule?
Its inhibition is “inactive”.

What about the logP [3] of the same molecule?
Its logP is 4.13.

For `CC1=C(C(=O)N[n+]2cnc3cccc(F)c3c2N)Sc2ccccc2N1`, which inhibition [1] is on record?
The inhibition was “inactive”.

What about the inhibition [2] of the same molecule?
The inhibition was “inactive”.

What about the logP [3] of the same molecule?
Its logP is -0.39.

What does the source list for `O=C(CSc1nc2ccccc2o1)N1c2ccccc2Sc2ccccc21`?
inhibition [1]: inactive; inhibition [2]: inactive; logP [3]: 6.09

Which logP [3] does the source give for `Cn1c(=O)oc2cc(S(=O)(=O)Nc3cccc4cccnc34)ccc21` here?
The logP was 1.94.

With `COc1ccc(-c2nc3cc4c(cc3o2)Oc2ccccc2N4)cc1` as the molecule, how does the inhibition [1] read?
The inhibition was “inactive”.

And the inhibition [2]?
Its inhibition is “inactive”.

And the logP [3]?
The logP was 5.09.

For `COC(=O)Nc1nc2cc(-c3nnc(O)c4ccccc34)ccc2[nH]1`, which inhibition [1] is on record?
Its inhibition is “inactive”.

What about the inhibition [2] of the same molecule?
The inhibition was “inactive”.

What about the logP [3] of the same molecule?
The logP was 2.53.
